In publication PMC5004525 (Pharmacognosy Research, 2016):
“Also recorded” adds a separate entry of the source.

Key:
Format in all cases: biochemical
human recombinant UGT2B7 = target: T1, human recombinant UGT2B7 (Homo sapiens, UniProt P16662); assay: UGT-Glo luminescent inhibition assay, human recombinant UGT2B7; details: human recombinant enzyme
T1 sequence (P16662 24-529): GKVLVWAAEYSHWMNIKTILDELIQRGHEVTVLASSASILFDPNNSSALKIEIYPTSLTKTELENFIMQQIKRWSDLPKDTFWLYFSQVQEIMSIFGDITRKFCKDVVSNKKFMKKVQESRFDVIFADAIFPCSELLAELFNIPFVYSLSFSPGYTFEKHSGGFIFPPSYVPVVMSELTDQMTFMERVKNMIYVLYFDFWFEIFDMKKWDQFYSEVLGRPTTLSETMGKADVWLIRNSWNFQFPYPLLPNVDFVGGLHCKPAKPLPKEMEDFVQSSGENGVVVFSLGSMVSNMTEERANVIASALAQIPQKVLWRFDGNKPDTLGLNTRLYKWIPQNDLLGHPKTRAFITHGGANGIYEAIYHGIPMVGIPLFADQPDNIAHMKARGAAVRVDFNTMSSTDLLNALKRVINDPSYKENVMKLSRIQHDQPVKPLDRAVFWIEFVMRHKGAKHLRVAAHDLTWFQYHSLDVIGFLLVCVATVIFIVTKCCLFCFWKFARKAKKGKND

[1] = test system: rat liver UDP-glucuronosyltransferase enzyme (rat liver microsomes); assay: Inhibition of rat liver UGT in rat liver microsomes; details: up to the highest concentration investigated
[2] = test system: rat liver glutathione transferase enzyme; assay: Inhibition of rat liver GST
Procedure, shortened: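 Rat liver cytosol was the 100,000 ×g 60 min supernatant, taken after a 12,500 ×g spin of homogenate in 67 mM phosphate, pH 7.4, with 1.15% KCl. Assay used 0.125 mg/mL cytosol, 0.1 M potassium phosphate pH 6.5, 0.001 M GSH and CDNB, read at 340 nm for 5 min. Blanks used cytosol heat-denatured at 60°C for 20 min.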

[3] = target: human glutathione transferase Pi-1 (hGSTP1) (Homo sapiens, UniProt P09211); assay: Inhibition of human GST Pi-1
human glutathione transferase Pi-1 (hGSTP1), sequence (P09211 2-210 limits assumed): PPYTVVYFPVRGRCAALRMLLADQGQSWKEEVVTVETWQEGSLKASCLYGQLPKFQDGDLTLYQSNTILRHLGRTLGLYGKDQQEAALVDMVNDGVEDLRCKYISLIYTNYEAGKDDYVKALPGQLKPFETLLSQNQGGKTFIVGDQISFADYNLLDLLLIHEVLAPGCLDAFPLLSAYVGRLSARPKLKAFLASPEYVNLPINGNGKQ
Procedure, shortened: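 Purified recombinant human GSTP1 (0.003 mg/mL) in 0.1 M potassium phosphate, pH 6.5, with 0.001 M GSH and CDNB as substrate. Test compounds were tested at 0.01–500 µM and extracts at 0.01–1000 µg/mL. CDNB–GSH conjugation was read at 340 nm over 20 min. The blank replaced enzyme with buffer. Activity is expressed as percent of no-inhibitor control, 5 replicates.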

human recombinant UGT1A1 = target: T2, human recombinant UGT1A1 (Homo sapiens, UniProt P22309); assay: UGT-Glo luminescent inhibition assay, human recombinant UGT1A1
T2 sequence (P22309 26-533): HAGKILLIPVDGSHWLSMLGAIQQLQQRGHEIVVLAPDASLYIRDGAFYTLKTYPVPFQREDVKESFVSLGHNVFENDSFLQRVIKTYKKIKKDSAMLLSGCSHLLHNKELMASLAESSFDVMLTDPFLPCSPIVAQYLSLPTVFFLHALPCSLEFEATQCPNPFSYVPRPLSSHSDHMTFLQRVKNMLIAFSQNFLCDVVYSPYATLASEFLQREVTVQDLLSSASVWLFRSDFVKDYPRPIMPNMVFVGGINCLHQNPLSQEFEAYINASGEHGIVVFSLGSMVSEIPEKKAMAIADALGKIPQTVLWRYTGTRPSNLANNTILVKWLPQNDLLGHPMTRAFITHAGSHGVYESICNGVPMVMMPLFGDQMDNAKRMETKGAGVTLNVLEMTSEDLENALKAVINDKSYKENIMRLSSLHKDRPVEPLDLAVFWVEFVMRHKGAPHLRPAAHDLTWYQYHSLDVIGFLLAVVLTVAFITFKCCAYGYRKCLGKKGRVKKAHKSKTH
Procedure, shortened: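 UGT-Glo luminescent assay at 37°C with 0.1 mg/mL UGT supersomes, 20 µM multienzyme substrate and 4 mM UDPGA. Incubation was 90 min for UGT1A1 and 60 min for UGT2B7. Reactions were stopped with luciferin detection reagent plus D-cysteine for 20 min at room temperature, then luminescence read. Control microsomes lacking UGT served as negative control. Extracts were tested at 0.1–1000 µg/mL and constituents at 0.02–200 µM. IC50 was fitted by nonlinear regression; three determinations from two experiments.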

Compound	inhibition of UGT2B7 (in words) (human recombinant UGT2B7)	inhibition of rat liver UGT enzyme activity (in words) [1]	inhibition of rat liver GST (in words) [2]	inhibition of hGSTP1 (in words) [3]	percentage of inhibition of hGSTP1 activity ([3]; at the highest concentration determined (compounds 500 µM))	inhibition of UGT1A1 (in words) (human recombinant UGT1A1; human recombinant enzyme)	inhibition at 500 µM ([3]; read-out: percentage of inhibition of hGSTP1 activity)	inhibitory effect on UGT1A1 compared to UGT2B7 (human recombinant UGT1A1; ratio of IC50 values UGT2B7/UGT1A1)	IC50, rat liver GST ([2]; CDNB substrate, mean ± SEM, n = 5)
CC(C)=CCCC(C)c1ccc(C)cc1 (centres unmarked) [Curcumene, curcumene]	did not show any inhibition; also recorded: weaker inhibition	did not show any inhibition	very low inhibition or no inhibition	did not show inhibition	< 50%	weaker inhibition	–	–	–
CC(C)=CCC[C@@H](C)c1ccc(C)c(O)c1 [Xanthorrhizol, xanthorrhizol]	–	–	very low inhibition or no inhibition	did not show inhibition	–	–	< 50%	3 times	–
Tannic acid [reference compound]	–	–	–	–	–	–	–	–	4.83 ± 2.29 µg/mL
